The results in this text go back to ChEMBL document CHEMBL1770131, “Radiosynthesis and preliminary evaluation of 4-[18F]fluoro-N-[4-[6-(isopropylamino)pyrimidin-4-yl]-1,3-thiazol-2-yl]-N-methylbenzamide as a new positron emission tomography ligand for metabotropic glutamate receptor subtype 1” (Bioorg Med Chem Lett, 2011).

Series [1] deals with Cerebral cortex. Nature of the series: Biodistribution in Sprague-Dawley rat cerebral cortex at 5 MBq, iv after 30 mins by autoradiography in presence of 1 mg/kg of mGluR1 antagonist JNJ16259685. Further details: dose 1 mg/kg, route intravenous. The note with it: in vivo, 0.5 h. It counts as organism-based. Summed up: (§1)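 Male Sprague–Dawley rats given about 5 MBq radioligand in saline by tail vein, with or without co-injected JNJ16259685 at 1 mg/kg. Killed by cervical dislocation 30 min after injection. Brains frozen on dry ice, cut into 20 µm sagittal sections, and imaged by autoradiography as for the in vitro sections.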

The test system of series [2] is Thalamus. Kind of series: Biodistribution in Sprague-Dawley rat thalamus at 5 MBq, iv after 30 mins by autoradiography. It counts as ADME, organism-based. The note with it: in vivo, 0.5 h. The method in brief:
as §1

Series [3] can be described thus: Octanol-water distribution coefficient, Log D of the compound in at pH 7.4 by shaking method. The class given is physicochemical. The method in brief: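 Radioligand partitioned between n-octanol and PBS at pH 7.4 by shaking. Vortexed 3 min at room temperature, centrifuged 3500 rpm for 5 min. 1 mL of each phase weighed and counted. Organic layer re-partitioned until Log D values were consistent. Log D = Log[cpm/g octanol / cpm/g PBS]. Done in triplicate.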

Series [4] concerns Hippocampus. Kind of series: Biodistribution in Sprague-Dawley rat hippocampus at 5 MBq, iv after 30 mins by autoradiography in presence of 1 mg/kg of mGluR1 antagonist JNJ16259685. The note with it: in vivo, 0.5 h. The class given is organism-based. Set-up: dose 1 mg/kg, route intravenous. The method in brief:
as §1

Series [5] has as its system Rattus norvegicus. Kind of series: Biodistribution in Sprague-Dawley rat pons-medulla at 5 MBq, iv after 30 mins by autoradiography in presence of 1 mg/kg of mGluR1 antagonist JNJ16259685. It counts as organism-based. Set-up: dose 1 mg/kg, route intravenous. The note with it: in vivo, 0.5 h. Summed up: as §1
In series [6] the test system is Cerebellum. Nature of the series: Biodistribution in Sprague-Dawley rat cerebellum at 5 MBq, iv after 30 mins by autoradiography in presence of 1 mg/kg of mGluR1 antagonist JNJ16259685. It counts as organism-based. Further details: dose 1 mg/kg, route intravenous. The note with it: in vivo, 0.5 h. Summed up: as §1
The test system of series [7] is Thalamus. Nature of the series: Biodistribution in Sprague-Dawley rat thalamus at 5 MBq, iv after 30 mins by autoradiography in presence of 1 mg/kg of mGluR1 antagonist JNJ16259685. The class given is organism-based. Set-up: dose 1 mg/kg, route intravenous. The note with it: in vivo, 0.5 h. The method in brief:
as §1

In series [8] the test system is Striatum. Nature of the series: Biodistribution in Sprague-Dawley rat striatum at 5 MBq, iv after 30 mins by autoradiography in presence of 1 mg/kg of mGluR1 antagonist JNJ16259685. The class given is organism-based. Further details: dose 1 mg/kg, route intravenous. Particulars: in vivo, 0.5 h. The method in brief: as §1
Series [9] concerns Cerebellum. Nature of the series: Biodistribution in Sprague-Dawley rat cerebellum at 5 MBq, iv after 30 mins by autoradiography. It counts as ADME, organism-based. Particulars: in vivo, 0.5 h. The method in brief:
as §1

Series [10] deals with Striatum. Nature of the series: Biodistribution in Sprague-Dawley rat striatum at 5 MBq, iv after 30 mins by autoradiography. It counts as ADME, organism-based. The note with it: in vivo, 0.5 h. Summed up: as §1
For series [11], the system named is Hippocampus. Kind of series: Biodistribution in Sprague-Dawley rat hippocampus at 5 MBq, iv after 30 mins by autoradiography. It counts as ADME, organism-based. Particulars: in vivo, 0.5 h. The method in brief: as §1
For series [12], the system named is Rattus norvegicus. Kind of series: Biodistribution in Sprague-Dawley rat pons-medulla at 5 MBq, iv after 30 mins by autoradiography. The class given is ADME, organism-based. Particulars: in vivo, 0.5 h. The method in brief:
as §1

Series [13] has as its system Cerebral cortex. Kind of series: Biodistribution in Sprague-Dawley rat cerebral cortex at 5 MBq, iv after 30 mins by autoradiography. The note with it: in vivo, 0.5 h. It counts as ADME, organism-based. Summed up:
as §1

Molecules are shown by their SMILES.

The logD is lipophilicity at a set pH, counting ionised and neutral species. A low value points to a more hydrophilic compound. As for `CC(C)Nc1cc(-c2csc(N(C)C(=O)c3ccc([18F])cc3)n2)ncn1`, the Drug uptake with Cerebral cortex [1] is reported as 49.6 PSL/mm2; in the series with Thalamus [2], 672.6 PSL/mm2; with Hippocampus [4] it was 58.3 PSL/mm2; in the series on Rattus norvegicus [5] it was 58.8 PSL/mm2; in the series with Cerebellum [6], 76.6 PSL/mm2; in the series on Thalamus [7], 63.1 PSL/mm2. The Drug uptake stood at 54.1 PSL/mm2 in the series on Striatum [8]; 635.9 PSL/mm2 in the series on Cerebellum [9]; 478.5 PSL/mm2 in the series with Striatum [10]; 428.1 PSL/mm2 in the series on Hippocampus [11]; 69.3 PSL/mm2 in the series on Rattus norvegicus [12]; 342.2 PSL/mm2 with Cerebral cortex [13]. Further, the logD in series [3] was 1.46.
